Measurements: ChEMBL document CHEMBL1145930, “Synthesis and evaluation of nitroheterocyclic carbamate prodrugs for use with nitroreductase-mediated gene-directed enzyme prodrug therapy” (J Med Chem, 2003)
Values after ≈ are worked out from the molar mass of the structure shown.

Assays:
EMT6 [1] = experiment: Inhibitory activity against EMT6 murine cell line; format: functional, cell-based; conditions: Mus musculus
In short: (§1)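 Aerobic growth inhibition of log-phase cells (parental NTR-negative lines). Cultures seeded 24 h before an 18 h drug exposure; cell density read 4–5 days later by sulforhodamine B staining. IC50 is the concentration giving 50% growth inhibition versus same-plate controls. Mean ± SEM of up to five independent experiments.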

EMT6 [2] = experiment: Ratio between EMT6 and EMT6-NTRpuro was determined; format: functional, Mus musculus
In short: (§2)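 Parental and stably NTR-transfected cells were tested in parallel by aerobic SRB growth inhibition (18 h exposure, readout 4–5 days later). The ratio is IC50(NTR-ve)/IC50(NTR+ve), calculated within each experiment. Selection drug was kept during passage but omitted during experiments: puromycin 15 µM for V79, 5 µM for EMT6; G418 300 µg/mL for SKOV3/WiDr.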

V79 [3] = experiment: Ratio between V79 and V79-NTRpuro was determined; format: functional, Cricetulus griseus; in short: as §2
WiDr [4] = experiment: Ratio between WiDr and WiDr-NTRneo was determined; format: functional, Homo sapiens; in short: as §2
SK-OV-3 [5] = experiment: Inhibitory activity was determined against SKOV3 cell line in human; format: functional, cell-based; in short: as §1
SK-OV-3 [6] = experiment: Ratio between SKOV3 and SKOV3-NTR neo was determined; format: functional, Homo sapiens; in short: as §2
WiDr [7] = experiment: Inhibitory activity was determined against WiDr cell line in human; format: functional, cell-based; in short: as §1
V79 [8] = experiment: Inhibitory activity was determined against V79 cell line in chinese hamster; format: functional, cell-based; conditions: Cricetulus griseus; in short: as §1
[9] = Solubility in alpha-MEM culture medium; format: physicochemical
In short: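 Solubility measured in α-MEM culture medium with 5% fetal calf serum, by HPLC analysis of the supernatant of a saturated solution.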

Mus musculus = experiment: In vivo maximum tolerance dose in C3H mice by ip administration; format: functional
In short: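 Male C3H mice (ca. 25 g), groups of six, given single ip doses in 10^(1/8)-fold increments. Vehicle DMSO at 1 μL/g for most compounds; CB1954 given in 10% DMA/40% PEG400/50% water at 10 μL/g. Animals observed daily for 60 days; any losing >15% body weight or becoming moribund were terminated.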

SK-OV-3 [10] = experiment: Inhibitory activity against SKOV3 (human ovarian carcinoma) cell line in human; format: functional, cell-based; in short: as §1
EMT6 [11] = experiment: Inhibitory activity against EMT6 (mouse mammary carcinoma) murine cell line; format: functional, cell-based; in short: as §1

SMILES | IC50 (EMT6 [1]) [µM] | Ratio (EMT6 [2]) | Ratio (V79 [3]) | Ratio (WiDr [4]) | IC50 (SK-OV-3 [5]) [µM] | Ratio (SK-OV-3 [6]) | IC50 (WiDr [7]) [µM] | IC50 (V79 [8]) [µM] | solubility [9] [µM] | MTD (Mus musculus) [µM] | IC50 (SK-OV-3 [10]) [µM] | IC50 (EMT6 [11]) [µM]
CCOC(=O)c1cc(COC(=O)Nc2cc3c(c4ccccc24)C(C(=O)c2cc4cc(OC)c(OC)c(OC)c4[nH]2)CN3CCl)c([N+](=O)[O-])n1C (centres undefined) | 28 | 12 | 2 | 13 | 97 | 9.6 | 94 | 24 |  |  |  | 
COc1cc2cc(C(=O)C3CN(CCl)c4cc(NC(=O)OCc5ccn(C)c5[N+](=O)[O-])c5ccccc5c43)[nH]c2c(OC)c1OC (centres undefined) | 64 | 1.3 | 1.5 | 1.8 | 116 | 0.5 | 219 | 62 | 18 (≈ 11.7 µg/mL) |  |  | 
COc1cc2cc(C(=O)C3CN(CCl)c4cc(NC(=O)OCc5cnc([N+](=O)[O-])n5C)c5ccccc5c43)[nH]c2c(OC)c1OC (centres undefined) | 19.6 | 62 | 14.7 | 40 | 75 | 21 | 75 | 24 | 17 (≈ 11 µg/mL) | >1000 |  | 
COc1cc2cc(C(=O)C3CN(CCl)c4cc(NC(=O)OCc5ccc([N+](=O)[O-])n5C)c5ccccc5c43)[nH]c2c(OC)c1OC (centres undefined) | 49 | 1.2 | 1 | 2.5 | 265 | 1.3 | 182 | 53 | 9 (≈ 5.83 µg/mL) |  |  | 
COc1cc2cc(C(=O)C3CN(CCl)c4cc(NC(=O)OCc5ncc([N+](=O)[O-])n5CCO)c5ccccc5c43)[nH]c2c(OC)c1OC (centres undefined) | 129 | 11 | 1.2 | 12.4 | 378 | 26 | 427 | 94 | 20 (≈ 13.6 µg/mL) |  |  | 
NC(=O)c1cc(N(CCBr)CCBr)c([N+](=O)[O-])cc1[N+](=O)[O-] | 54 | 1380 | 302 | 174 | 58 | 211 |  |  | 40 (≈ 17.6 µg/mL) |  |  | 
COc1cc2cc(C(=O)C3CN(CCl)c4cc(NC(=O)OCc5cnn(C)c5[N+](=O)[O-])c5ccccc5c43)[nH]c2c(OC)c1OC (centres undefined) | 39 | 87 | 37 | 13.5 | 0.032 | 30.3 | 0.0113 | 41 | 8 (≈ 5.19 µg/mL) |  |  | 
COc1cc2cc(C(=O)C3CN(CCl)c4cc(NC(=O)OCc5ccc([N+](=O)[O-])o5)c5ccccc5c43)[nH]c2c(OC)c1OC (centres undefined) | 18 | 1.2 | 1.1 | 1.9 | 76 | 1.2 | 89 | 20 | 11 (≈ 6.99 µg/mL) |  |  | 
COc1cc2cc(C(=O)C3CN(CCl)c4cc(NC(=O)OCc5ccc([N+](=O)[O-])s5)c5ccccc5c43)[nH]c2c(OC)c1OC (centres undefined) | 0.0043 | 16 | 3.1 | 13.5 | 0.0106 | 7 | 0.018 | 0.0035 | 4 (≈ 2.6 µg/mL) |  |  | 
COc1cc2cc(C(=O)C3CN(CCl)c4cc(NC(=O)OCc5ncn(C)c5[N+](=O)[O-])c5ccccc5c43)[nH]c2c(OC)c1OC (centres undefined) | 63 | 6.5 | 1.4 | 3.4 | 61 | 5.6 | 0.024 | 44 | 5.5 (≈ 3.57 µg/mL) |  |  | 
CCOC(=O)c1cc([N+](=O)[O-])c(COC(=O)Nc2cc3c(c4ccccc24)C(C(=O)c2cc4cc(OC)c(OC)c(OC)c4[nH]2)CN3CCl)n1C (centres undefined) |  |  | 1.8 | 1.3 | 98 | 0.8 | 223 | 52 | 21 (≈ 15.1 µg/mL) |  |  | 
COc1cc2cc(C(=O)C3CN(CCl)c4cc(NC(=O)OCc5ncc([N+](=O)[O-])n5C)c5ccccc5c43)[nH]c2c(OC)c1OC (centres undefined) | 78 | 71 | 10 | 100 | 146 | 50 | 230 | 68 | 8 (≈ 5.19 µg/mL) | >1000 |  | 
COc1cc2cc(C(=O)C3CN(CCl)c4cc(NC(=O)OCc5c([N+](=O)[O-])ccn5C)c5ccccc5c43)[nH]c2c(OC)c1OC (centres undefined) | 15 | 1.5 | 0.9 | 1.4 | 0.025 | 0.7 | 0.028 | 0.006 | 8.4 (≈ 5.44 µg/mL) |  |  | 
COc1cc2cc(C(=O)C3CN(CCl)c4cc(NC(=O)OCc5c([N+](=O)[O-])ncn5C)c5ccccc5c43)[nH]c2c(OC)c1OC (centres undefined) | 73 | 2.1 | 1.2 | 2.8 | 185 | 4.8 | 201 | 55 | 13 (≈ 8.44 µg/mL) |  |  | 
COc1cc2cc(C(=O)N3CC(CCl)c4c3cc(N)c3ccccc43)[nH]c2c(OC)c1OC (centres undefined) | 0.00037 | 2 | 0.9 | 0.9 | 0.0011 | 0.55 | 0.0016 | 0.00033 | 197 (≈ 91.8 µg/mL) |  |  | 
NC(=O)c1cc(N2CC2)c([N+](=O)[O-])cc1[N+](=O)[O-] [TRETAZICAR] |  | 930 | 2090 | 51 |  | 317 |  |  | 1600 (≈ 403 µg/mL) |  | 174 | 71
